Results on five compounds are retold here after ChEMBL document CHEMBL3045489, “Synthesis, fungicidal activity, and QSAR of a series of 2-dichlorophenyl-3-triazolylpropyl ethers” (J Agric Food Chem, 2000).

Converted amounts (≈) assume the structure as drawn. The source made the active and inactive calls. The calls are words filed in the database; no cut-off is given here.

The subject of experiment [1] is Ustilago maydis. Nature of the experiment: Antifungal activity against Ustilago maydis sporidia assessed as swollen, multicellular and branched sporidia at 0.25 to 50 mg/ml measured after 18 hr by light microscopy. Conditions: Mycosarcoma maydis. The format is functional, organism-based. The method in brief: (§1)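 U. maydis sporidia grown in Coursen and Sisler broth and treated at 0.25 to 50 mg mL-1 for 18 h. Cell morphology and division examined by interference contrast (Nomarski) and fluorescence microscopy.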

The test system of experiment [2] is Podosphaera fuliginea. As to the kind of experiment: Fungicidal activity against Podosphaera fuliginea inoculated in […] placed in growth room after 24 hr incubation assessed as disease cure after 24 hr of inoculation. The class given is functional.
The test system of experiment [3] is Ustilago maydis. As to the kind of experiment: Antifungal activity against Ustilago maydis assessed as inhibition of radial growth on potato dextrose. The format is functional, organism-based. Conditions: Mycosarcoma maydis.
The subject of another experiment is Pyrenophora teres. As to the kind of experiment: Antifungal activity against Pyrenophora teres assessed as inhibition of radial growth on potato dextrose. The class given is functional, organism-based.
The next experiment deals with Bipolaris maydis. As to the kind of experiment: Antifungal activity against Cochliobolus heterostrophus assessed as inhibition of radial growth on potato dextrose. The class given is functional, organism-based. The method in brief: (§2)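 Radial growth inhibition on potato dextrose or Czapek agar across 100-0.1 mg L-1. ED50 calculated for each compound.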
The subject of the next experiment is Oculimacula yallundae. Nature of the experiment: Antifungal activity against Oculimacula yallundae assessed as inhibition of radial growth on potato dextrose. The class given is functional, organism-based. The method in brief:
as §2

In the next experiment the test system is Fusarium graminearum. Nature of the experiment: Antifungal activity against Fusarium graminearum assessed as inhibition of radial growth on potato dextrose. The format is functional, organism-based. The essentials:
as §2

For a further experiment, the system named is Cercospora beticola. Nature of the experiment: Antifungal activity against Cercospora beticola assessed as inhibition of radial growth on potato dextrose. The class given is functional, organism-based. The essentials: as §2
Another experiment relates to Botrytis cinerea. As to the kind of experiment: Antifungal activity against Botryotinia fuckelianaassessed as inhibition of radial growth on potato dextrose. The class given is functional, organism-based. The essentials:
as §2

Experiment [4] relates to Ustilago maydis. As to the kind of experiment: Antifungal activity against Ustilago maydis sporidia assessed as cell division at 0.25 to 50 mg/ml by light microscopy. The format is functional, organism-based. Conditions: Mycosarcoma maydis. The method in brief: as §1
Experiment [5] deals with Podosphaera fuliginea. As to the kind of experiment: Fungicidal activity against Podosphaera fuliginea inoculated in […] placed in growth room after 24 hr incubation assessed as direct protection after 6 to 10 days. The class given is functional.
In experiment [6] the test system is Uromyces appendiculatus. As to the kind of experiment: Fungicidal activity against Uromyces appendiculatus inoculated in Phaseolus vulgaris placed in growth room after 24 hr incubation assessed as disease cure after 24 hr of inoculation. The format is functional. The essentials:
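Bean rust curative test with the same plants, spray formulation (acetone/water 1:4 with Tween 20), 100 to 0.001 mg L-1 range and U. appendiculatus inoculum (1 × 10^5 spores mL-1). Compound applied 24 h after inoculation. Read-out expressed as MIC.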

In experiment [7] the test system is Uromyces appendiculatus. As to the kind of experiment: Fungicidal activity against Uromyces appendiculatus inoculated in Phaseolus vulgaris placed in growth room after 24 hr incubation assessed as direct protection after 6 to 10 days. The format is functional. The essentials:
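Bean plants grown at 22 ± 1 °C, 80 ± 10% RH. Compound in acetone/water (1:4 v/v) with Tween 20 (0.4 mg mL-1) was sprayed on leaves until moist at 100 to 0.001 mg L-1. One day later leaves were inoculated with U. appendiculatus uredospores (1 × 10^5 spores mL-1), held 24 h at 22 ± 2 °C and 100% RH, then moved to the growth room. Scored at 6, 8 and 10 days as MIC.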

For experiment [8], the target named is T1, Lanosterol 14-alpha demethylase (Mycosarcoma maydis, UniProt P49602).
T1 sequence (P49602 whole entry): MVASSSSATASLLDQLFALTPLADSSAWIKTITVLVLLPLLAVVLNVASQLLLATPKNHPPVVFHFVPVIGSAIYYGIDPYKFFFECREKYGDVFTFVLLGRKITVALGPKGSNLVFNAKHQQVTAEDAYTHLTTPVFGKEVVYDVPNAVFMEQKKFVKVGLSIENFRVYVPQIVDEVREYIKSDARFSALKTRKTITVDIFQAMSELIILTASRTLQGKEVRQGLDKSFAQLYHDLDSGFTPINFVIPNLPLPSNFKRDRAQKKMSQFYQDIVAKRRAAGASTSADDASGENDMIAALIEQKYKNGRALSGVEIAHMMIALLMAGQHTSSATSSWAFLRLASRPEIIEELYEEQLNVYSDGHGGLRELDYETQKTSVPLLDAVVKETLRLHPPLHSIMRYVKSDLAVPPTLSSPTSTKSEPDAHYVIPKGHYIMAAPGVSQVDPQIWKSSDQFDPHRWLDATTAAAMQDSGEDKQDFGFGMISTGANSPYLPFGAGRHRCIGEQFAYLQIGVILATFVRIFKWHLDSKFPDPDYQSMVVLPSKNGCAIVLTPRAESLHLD
As to the kind of experiment: Inhibition of 14alpha-demethylase Ustilago maydis ATCC 14826 assessed as reduction in 14alpha-methylfecosterol. Conditions: read-out: I50 (converted). The method in brief: (§3)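 Actively growing broth cultures of U. maydis ATCC 14826 were incubated 18 h with increasing compound concentrations. Sterols were then extracted and analysed, and 14α-demethyl and 14α-methyl sterols quantified.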

Experiment [9] deals with T2, Lanosterol 14-alpha demethylase (Mycosarcoma maydis) (UniProt P49602).
T2 sequence (whole entry): T1 sequence (P49602 whole entry)
Nature of the experiment: Inhibition of 14alpha-demethylase Ustilago maydis ATCC 14826 assessed as reduction in ergosterol. The method in brief:
as §3

Experiment [10] addresses T2, Lanosterol 14-alpha demethylase (Mycosarcoma maydis). As to the kind of experiment: Inhibition of 14alpha-demethylase Ustilago maydis ATCC 14826 assessed as reduction in ergosta-5,7-dien-3-ol. The essentials:
as §3

Experiment [11] shares this target. Nature of the experiment: Inhibition of 14alpha-demethylase Ustilago maydis ATCC 14826 assessed as reduction in 14alpha-methylfecosterol at 20 mg/ml (reference value: 0.4%). Also on record: scale not given: the % may be the effect or the level left. The method in brief: as §3
Experiment [12] shares this target. As to the kind of experiment: Inhibition of 14alpha-demethylase Ustilago maydis ATCC 14826 assessed as reduction in ergosterol at 20 mg/ml (reference value: 61%). Also on record: scale not given: the % may be the effect or the level left. The essentials: as §3
Experiment [13] shares this target. Nature of the experiment: Inhibition of 14alpha-demethylase Ustilago maydis ATCC 14826 assessed as reduction in obtusifoliol at 20 mg/ml (reference value: 0.7%). Further details: scale not given: the % may be the effect or the level left. The method in brief:
as §3

For experiment [14] the target is unchanged. As to the kind of experiment: Inhibition of 14alpha-demethylase Ustilago maydis ATCC 14826 assessed as reduction in eburicol at 20 mg/ml (reference value: 3.4%). Also on record: scale not given: the % may be the effect or the level left. The method in brief: as §3

Take `FC(F)C(F)(F)OCC(Cn1cncn1)c1ccc(Cl)cc1Cl` (configuration not stated) [TETRACONAZOLE]: the outcome in the experiment on Ustilago maydis [1] and in the experiment on Ustilago maydis [4] was Active. For the same compound, the minimum inhibitory concentration (MIC) came to 0.9 µg/mL (≈ 2.42 µM) with Podosphaera fuliginea [2], 0.05 µg/mL (≈ 0.134 µM) with Podosphaera fuliginea [5], 25 µg/mL (≈ 67.2 µM) in the experiment on Uromyces appendiculatus [6] and 25 µg/mL (≈ 67.2 µM) in the experiment on Uromyces appendiculatus [7]. For the same compound, the EC50 in the experiment on Ustilago maydis [3] is 0.25 µg/mL (≈ 0.672 µM); in the experiment with Pyrenophora teres it was 0.4 µg/mL (≈ 1.07 µM); in the experiment on Bipolaris maydis it was less than 0.1 µg/mL; in the experiment on Oculimacula yallundae, 0.45 µg/mL (≈ 1.21 µM); in the experiment on Fusarium graminearum it was 4 µg/mL (≈ 10.7 µM); with Cercospora beticola, 0.12 µg/mL (≈ 0.322 µM). The EC50 in the experiment on Botrytis cinerea came out at 1.2 µg/mL (≈ 3.22 µM).
Take `C=CCOC[C@H](Cn1cncn1)c1ccc(Cl)cc1Cl`: in [8], the IC50 is 1.99 µM. Moreover, the inhibition result in [9] and in experiment [10] was “Active” each time. Also, the EC50 with Ustilago maydis [3] is 0.22 µg/mL (≈ 0.705 µM); with Pyrenophora teres it was 0.8 µg/mL (≈ 2.56 µM); in the experiment with Bipolaris maydis it was 0.2 µg/mL (≈ 0.641 µM); with Oculimacula yallundae it was 0.4 µg/mL (≈ 1.28 µM); in the experiment with Fusarium graminearum, 8.5 µg/mL (≈ 27.2 µM); with Cercospora beticola, 0.25 µg/mL (≈ 0.801 µM). For the same compound, the concentration for a half-maximal effect (EC50) in the experiment with Botrytis cinerea is 3 µg/mL (≈ 9.61 µM). Moreover, the MIC with Podosphaera fuliginea [5] and with Uromyces appendiculatus [7] was 100 µg/mL (≈ 320 µM) throughout.
Take `C=CCOCC(Cn1cncn1)c1ccc(Cl)cc1Cl` (racemic): in experiment [8], the IC50 is 1.73 µM. Further, the Activity in experiment [11] amounted to 8.8%; in experiment [12], 5.1%; in experiment [13], 20.6%; in experiment [14], 61.1%. Further, the half-maximal effective concentration (EC50) in the experiment with Ustilago maydis [3] is 0.22 µg/mL (≈ 0.705 µM); in the experiment on Pyrenophora teres it was 1.4 µg/mL (≈ 4.48 µM); in the experiment on Bipolaris maydis, 0.16 µg/mL (≈ 0.512 µM); in the experiment with Oculimacula yallundae, 0.29 µg/mL (≈ 0.929 µM); in the experiment with Fusarium graminearum it was 8.5 µg/mL (≈ 27.2 µM); in the experiment on Cercospora beticola, 0.21 µg/mL (≈ 0.673 µM). Moreover, the EC50 in the experiment on Botrytis cinerea came out at 1.5 µg/mL (≈ 4.8 µM). Also, the minimum inhibitory concentration (MIC) in the experiment on Podosphaera fuliginea [5] worked out at 30 µg/mL (≈ 96.1 µM); with Uromyces appendiculatus [6], 28 µg/mL (≈ 89.7 µM); in the experiment with Uromyces appendiculatus [7], 200 µg/mL (≈ 641 µM).
In the case of `Clc1ccc(C(COCc2ccccc2)Cn2cncn2)c(Cl)c1` (racemic), the EC50 in the experiment with Ustilago maydis [3] turned out to be 0.14 µg/mL (≈ 0.386 µM); in the experiment with Pyrenophora teres, 0.7 µg/mL (≈ 1.93 µM); in the experiment on Bipolaris maydis, 0.18 µg/mL (≈ 0.497 µM); in the experiment on Oculimacula yallundae, 0.35 µg/mL (≈ 0.966 µM); with Fusarium graminearum it was 5 µg/mL (≈ 13.8 µM); in the experiment with Cercospora beticola it was 0.2 µg/mL (≈ 0.552 µM). Further, the EC50 in the experiment on Botrytis cinerea is 1.6 µg/mL (≈ 4.42 µM). The MIC amounted to 50 µg/mL (≈ 138 µM) in the experiment with Podosphaera fuliginea [5], 35 µg/mL (≈ 96.6 µM) in the experiment on Uromyces appendiculatus [6] and 30 µg/mL (≈ 82.8 µM) in the experiment with Uromyces appendiculatus [7].
As for `C=CCOC[C@@H](Cn1cncn1)c1ccc(Cl)cc1Cl`, in experiment [8], the IC50 was 0.897 µM. Besides, the inhibition result in experiment [9] and in experiment [10] was “Active” each time. The EC50 with Ustilago maydis [3] was 0.09 µg/mL (≈ 0.288 µM); in the experiment with Pyrenophora teres, 1.5 µg/mL (≈ 4.8 µM); in the experiment on Bipolaris maydis, 0.18 µg/mL (≈ 0.577 µM); in the experiment on Oculimacula yallundae, 0.28 µg/mL (≈ 0.897 µM); in the experiment on Fusarium graminearum, 10 µg/mL (≈ 32 µM); in the experiment with Cercospora beticola, less than 0.1 µg/mL. In the experiment on Botrytis cinerea, the concentration giving a half-maximal response (EC50) came out at 1.5 µg/mL (≈ 4.8 µM). Besides, the MIC in the experiment on Podosphaera fuliginea [5] worked out at 90 µg/mL (≈ 288 µM); in the experiment on Uromyces appendiculatus [7], 25 µg/mL (≈ 80.1 µM).
